One data set concerns the target Cytochrome P450 2C9 (Homo sapiens, UniProt P11712). Kind of data set: Activity of human CYP2C9 expressed in microsomes isolated from baculovirus infected insect cell assessed as enzyme-mediated compound formation treated with [14C]-rivoglitazone at 20 uM after 2 hrs by radio-HPLC/LC-MS/MS analysis in presence of NADPH-generating system and NADPH-generating system/SAM. In kind it is ADME.

The test system of the next data set is Plasma. Kind of data set: Drug level in po dosed monkey plasma treated with [14C]-rivoglitazone. The following applies: rhesus monkey, in vivo. In kind it is ADME, organism-based, Macaca mulatta.
Another data set has as its target T1, Cytochrome P450 2C8 (Homo sapiens, UniProt P10632).
T1 sequence (P10632 whole entry): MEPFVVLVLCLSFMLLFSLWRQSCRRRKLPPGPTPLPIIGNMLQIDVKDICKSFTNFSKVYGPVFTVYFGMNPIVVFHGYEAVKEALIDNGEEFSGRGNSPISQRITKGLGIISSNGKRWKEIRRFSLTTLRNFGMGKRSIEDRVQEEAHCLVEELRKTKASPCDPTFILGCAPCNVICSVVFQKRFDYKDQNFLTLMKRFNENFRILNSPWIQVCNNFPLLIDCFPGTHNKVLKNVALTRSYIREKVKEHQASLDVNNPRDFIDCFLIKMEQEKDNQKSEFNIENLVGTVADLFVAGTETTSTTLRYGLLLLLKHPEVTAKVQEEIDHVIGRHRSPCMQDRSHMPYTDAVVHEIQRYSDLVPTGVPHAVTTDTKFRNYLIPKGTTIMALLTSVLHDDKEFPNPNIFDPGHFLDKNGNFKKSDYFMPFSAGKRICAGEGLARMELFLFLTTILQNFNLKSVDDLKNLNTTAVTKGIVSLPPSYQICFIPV
As to the kind of experiment: Activity of human CYP2C8 expressed in microsomes isolated from baculovirus infected insect cell assessed as enzyme-mediated compound formation treated with [14C]-rivoglitazone at 20 uM after 2 hrs by radio-HPLC/LC-MS/MS analysis in presence of NADPH-generating system and NADPH-generating system/SAM. It is filed as ADME. The method in brief:
(§1)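 Baculovirus/insect-cell microsomes expressing single human CYPs, 1 mg/ml protein, with 50 mM potassium phosphate (pH 7.4) or 100 mM Tris-HCl (pH 7.5). NADPH-generating system: 2 mM NADP⁺, 20 mM glucose 6-phosphate, 2 units/ml G6PDH, 10 mM MgCl₂. [¹⁴C]rivoglitazone at 20 μM, 2 h at 37°C with shaking. Control used insect-cell control supersomes. Stopped with acetonitrile; supernatant concentrated under nitrogen; metabolites analysed by radio-HPLC, LC-MS and LC-MS/MS.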

Data set [1] is described as follows: Retention time of the compound by LC-MS/MS analysis. In kind it is physicochemical. The method in brief:
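LC-MS/MS used a YMC-Pack ODS-A column (1.5 × 150 mm, 5 μm) at 30°C, 0.1 ml/min. Mobile phase was water and acetonitrile, each with 0.01% TFA. Gradient: 12→60% B over 30 min, →90% B over 5 min, hold 5 min. Detection was UV 220 nm with positive ESI Q-TOF (capillary 3300 V, cone 45 V), collision energy 20 eV and xenon as collision gas.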

The test system of data set [2] is Liver microsome. As to the kind of experiment: Drug level in human liver microsomes treated with [14C]-rivoglitazone at 20 uM after 2 hrs by radio-HPLC/LC-MS/MS analysis in presence of NADPH-generating system and NADPH-generating system/SAM. In kind it is ADME. The method in brief: (§2)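 Pooled male liver microsomes (1 mg/ml protein; rat from 94 Sprague-Dawley, monkey from 8 cynomolgus, human from 23 donors) were incubated with [¹⁴C]rivoglitazone (20 μM). Buffer: 10 mM potassium phosphate (pH 7.4). Cofactors: NADPH-generating system (2 mM NADP⁺, 20 mM G6P, 2 U/ml G6PDH, 10 mM MgCl₂), with or without 2 mM SAM. Incubation 2 h at 37°C with shaking; controls lacked NADPH system and SAM alone. Acetonitrile stop, radio-HPLC plus LC-MS.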

Data set [3] can be described thus: Drug level in cynomolgus monkey liver microsomes treated with [14C]-rivoglitazone at 20 uM after 2 hrs by radio-HPLC/LC-MS/MS analysis in presence of NADPH-generating system and NADPH-generating system/SAM. In kind it is ADME, Macaca fascicularis. The method in brief: as §2
The test system of data set [4] is Hepatocyte. Kind of data set: Drug level in rat hepatocytes treated with [14C]-rivoglitazone at 30 uM after 3 hrs by radio-HPLC/LC-MS/MS analysis in presence of NADPH-generating system and NADPH-generating system/SAM. It is filed as ADME, cell-based.
The next data set has as its target Cytochrome P450 2D6 (Homo sapiens, UniProt P10635). As to the kind of experiment: Activity of human CYP2D6 expressed in microsomes isolated from baculovirus infected insect cell assessed as enzyme-mediated compound formation treated with [14C]-rivoglitazone at 20 uM after 2 hrs by radio-HPLC/LC-MS/MS analysis in presence of NADPH-generating system and NADPH-generating system/SAM. It is filed as ADME.

A further data set has as its target T2, Cytochrome P450 1A2 (Homo sapiens, UniProt P05177).
T2 sequence (P05177 whole entry): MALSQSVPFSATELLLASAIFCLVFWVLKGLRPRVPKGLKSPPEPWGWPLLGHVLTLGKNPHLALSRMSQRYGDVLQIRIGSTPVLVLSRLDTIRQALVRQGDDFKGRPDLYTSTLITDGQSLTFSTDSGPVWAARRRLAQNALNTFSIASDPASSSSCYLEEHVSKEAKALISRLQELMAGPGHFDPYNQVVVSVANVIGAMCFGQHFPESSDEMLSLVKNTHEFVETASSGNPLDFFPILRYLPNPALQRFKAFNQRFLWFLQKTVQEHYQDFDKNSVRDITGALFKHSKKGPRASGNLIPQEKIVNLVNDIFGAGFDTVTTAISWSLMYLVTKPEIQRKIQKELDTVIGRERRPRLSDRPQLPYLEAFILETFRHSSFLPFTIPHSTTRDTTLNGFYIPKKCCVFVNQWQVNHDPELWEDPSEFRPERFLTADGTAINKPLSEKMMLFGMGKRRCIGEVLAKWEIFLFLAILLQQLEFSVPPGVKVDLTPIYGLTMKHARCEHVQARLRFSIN
Kind of data set: Activity of human CYP1A2 expressed in microsomes isolated from baculovirus infected insect cell assessed as enzyme-mediated compound formation treated with [14C]-rivoglitazone at 20 uM after 2 hrs by radio-HPLC/LC-MS/MS analysis in presence of NADPH-generating system and NADPH-generating system/SAM. It is filed as ADME. The method in brief:
as §1

The target in a further data set is Cytochrome P450 2C19 (Homo sapiens, UniProt P33261). Kind of data set: Activity of human CYP2C19 expressed in microsomes isolated from baculovirus infected insect cell assessed as enzyme-mediated compound formation treated with [14C]-rivoglitazone at 20 uM after 2 hrs by radio-HPLC/LC-MS/MS analysis in presence of NADPH-generating system and NADPH-generating system/SAM. In kind it is ADME. The method in brief:
as §1

Data set [5] is described as follows: Drug level in po dosed monkey bile treated with [14C]-rivoglitazone. It is filed as ADME, organism-based, Macaca mulatta. The following applies: rhesus monkey, in vivo.
Data set [6] deals with Liver microsome. As to the kind of experiment: Drug level in Sprague-Dawley rat liver microsomes treated with [14C]-rivoglitazone at 20 uM after 2 hrs by radio-HPLC/LC-MS/MS analysis in presence of NADPH-generating system and NADPH-generating system/SAM. It is filed as ADME. The method in brief: as §2
In general terms: Liver microsomes are vesicles of endoplasmic reticulum, rich in cytochrome P450 enzymes.

Data set [7] relates to Hepatocyte. As to the kind of experiment: Drug level in human hepatocytes treated with [14C]-rivoglitazone at 30 uM after 3 hrs by radio-HPLC/LC-MS/MS analysis in presence of NADPH-generating system and NADPH-generating system/SAM. It is filed as ADME, cell-based.
The next data set has as its target Cytochrome P450 3A4 (Homo sapiens, UniProt P08684). Kind of data set: Activity of human CYP3A4 expressed in microsomes isolated from baculovirus infected insect cell assessed as enzyme-mediated compound formation treated with [14C]-rivoglitazone at 20 uM after 2 hrs by radio-HPLC/LC-MS/MS analysis in presence of NADPH-generating system and NADPH-generating system/SAM. It is filed as ADME.

The nature of data set [8]: Drug level in po dosed monkey liver microsomes treated with [14C]-rivoglitazone. In kind it is ADME, organism-based, Macaca mulatta. To be noted: rhesus monkey, in vivo.
The target of another data set is Cytochrome P450 3A5 (Homo sapiens, UniProt P20815). As to the kind of experiment: Activity of human CYP3A5 expressed in microsomes isolated from baculovirus infected insect cell assessed as enzyme-mediated compound formation treated with [14C]-rivoglitazone at 20 uM after 2 hrs by radio-HPLC/LC-MS/MS analysis in presence of NADPH-generating system and NADPH-generating system/SAM. It is filed as ADME. The method in brief: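 cDNA-expressed human CYP3A5 in baculovirus-insect-cell microsomes (1 mg/ml protein) was incubated with [¹⁴C]rivoglitazone (20 μM) in 50 mM potassium phosphate (pH 7.4) or 100 mM Tris-HCl (pH 7.5). NADPH-generating system: 2 mM NADP⁺, 20 mM glucose 6-phosphate, 2 units/ml G6PDH, 10 mM MgCl₂. Incubation ran 2 h at 37°C with shaking; insect-cell control supersomes served as control. Acetonitrile stop, supernatant concentrated, then radio-HPLC, LC-MS and LC-MS/MS.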
Sequence of Cytochrome P450 3A5 (P20815 whole entry): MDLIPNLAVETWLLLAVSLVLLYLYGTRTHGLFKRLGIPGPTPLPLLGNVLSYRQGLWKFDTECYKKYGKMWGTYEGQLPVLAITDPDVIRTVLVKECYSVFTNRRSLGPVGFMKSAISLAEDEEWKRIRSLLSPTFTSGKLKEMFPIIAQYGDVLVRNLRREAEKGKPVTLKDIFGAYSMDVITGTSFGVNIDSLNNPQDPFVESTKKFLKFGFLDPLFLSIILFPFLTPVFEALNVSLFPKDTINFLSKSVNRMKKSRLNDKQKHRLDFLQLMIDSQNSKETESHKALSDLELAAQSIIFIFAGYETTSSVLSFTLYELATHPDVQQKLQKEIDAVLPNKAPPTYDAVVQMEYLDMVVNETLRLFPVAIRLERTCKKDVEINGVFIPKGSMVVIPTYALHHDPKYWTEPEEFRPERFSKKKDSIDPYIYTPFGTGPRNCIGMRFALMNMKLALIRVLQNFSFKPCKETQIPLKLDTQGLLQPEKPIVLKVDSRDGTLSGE

Structures are written as SMILES.

For one compound, Drug metabolism and Retention_time results are on record in ChEMBL document CHEMBL3526048, “In vitro metabolism of rivoglitazone, a novel peroxisome proliferator-activated receptor γ agonist, in rat, monkey, and human liver microsomes and freshly isolated hepatocytes” (Drug Metab Dispos, 2011).

Sequence of Cytochrome P450 3A4 (P08684 whole entry): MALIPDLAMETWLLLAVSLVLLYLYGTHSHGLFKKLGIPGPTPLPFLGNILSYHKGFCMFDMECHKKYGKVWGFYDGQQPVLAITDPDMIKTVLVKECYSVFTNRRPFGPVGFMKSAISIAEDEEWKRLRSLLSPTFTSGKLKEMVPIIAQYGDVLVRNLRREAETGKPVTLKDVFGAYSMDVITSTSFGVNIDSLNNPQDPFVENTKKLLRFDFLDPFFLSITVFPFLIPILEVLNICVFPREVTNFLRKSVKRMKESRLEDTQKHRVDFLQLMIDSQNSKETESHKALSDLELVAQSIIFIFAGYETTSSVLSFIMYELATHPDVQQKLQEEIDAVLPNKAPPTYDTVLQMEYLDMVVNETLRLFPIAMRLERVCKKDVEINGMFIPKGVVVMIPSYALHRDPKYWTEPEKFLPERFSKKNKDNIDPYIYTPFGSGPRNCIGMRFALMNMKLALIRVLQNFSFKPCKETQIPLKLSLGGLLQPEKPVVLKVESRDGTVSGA
Sequence of Cytochrome P450 2C9 (P11712 whole entry): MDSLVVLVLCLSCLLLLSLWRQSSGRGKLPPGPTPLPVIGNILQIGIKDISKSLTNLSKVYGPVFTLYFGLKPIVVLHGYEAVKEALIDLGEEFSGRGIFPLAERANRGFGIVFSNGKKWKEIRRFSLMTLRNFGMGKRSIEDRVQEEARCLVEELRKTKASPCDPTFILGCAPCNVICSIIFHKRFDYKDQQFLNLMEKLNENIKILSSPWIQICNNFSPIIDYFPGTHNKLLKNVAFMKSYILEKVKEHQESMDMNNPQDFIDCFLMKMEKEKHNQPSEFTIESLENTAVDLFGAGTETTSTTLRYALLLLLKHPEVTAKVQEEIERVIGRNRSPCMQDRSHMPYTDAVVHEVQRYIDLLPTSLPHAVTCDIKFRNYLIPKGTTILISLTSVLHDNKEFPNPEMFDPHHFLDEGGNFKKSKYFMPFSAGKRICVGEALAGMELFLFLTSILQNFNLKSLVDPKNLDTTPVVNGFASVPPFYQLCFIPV
Sequence of Cytochrome P450 2D6 (P10635 whole entry): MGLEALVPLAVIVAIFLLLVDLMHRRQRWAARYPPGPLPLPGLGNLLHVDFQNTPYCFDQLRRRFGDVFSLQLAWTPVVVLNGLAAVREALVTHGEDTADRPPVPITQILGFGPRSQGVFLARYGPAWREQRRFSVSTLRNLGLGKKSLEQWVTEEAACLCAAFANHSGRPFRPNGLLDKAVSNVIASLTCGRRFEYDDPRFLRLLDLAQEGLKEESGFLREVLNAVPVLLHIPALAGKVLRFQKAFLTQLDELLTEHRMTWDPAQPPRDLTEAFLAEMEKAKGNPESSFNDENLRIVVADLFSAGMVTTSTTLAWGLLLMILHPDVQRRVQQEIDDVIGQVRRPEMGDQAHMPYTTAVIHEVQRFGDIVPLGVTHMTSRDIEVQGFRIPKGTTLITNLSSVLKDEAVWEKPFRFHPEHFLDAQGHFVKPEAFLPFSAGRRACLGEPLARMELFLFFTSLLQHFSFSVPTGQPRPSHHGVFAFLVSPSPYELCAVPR
Sequence of Cytochrome P450 2C19 (P33261 whole entry): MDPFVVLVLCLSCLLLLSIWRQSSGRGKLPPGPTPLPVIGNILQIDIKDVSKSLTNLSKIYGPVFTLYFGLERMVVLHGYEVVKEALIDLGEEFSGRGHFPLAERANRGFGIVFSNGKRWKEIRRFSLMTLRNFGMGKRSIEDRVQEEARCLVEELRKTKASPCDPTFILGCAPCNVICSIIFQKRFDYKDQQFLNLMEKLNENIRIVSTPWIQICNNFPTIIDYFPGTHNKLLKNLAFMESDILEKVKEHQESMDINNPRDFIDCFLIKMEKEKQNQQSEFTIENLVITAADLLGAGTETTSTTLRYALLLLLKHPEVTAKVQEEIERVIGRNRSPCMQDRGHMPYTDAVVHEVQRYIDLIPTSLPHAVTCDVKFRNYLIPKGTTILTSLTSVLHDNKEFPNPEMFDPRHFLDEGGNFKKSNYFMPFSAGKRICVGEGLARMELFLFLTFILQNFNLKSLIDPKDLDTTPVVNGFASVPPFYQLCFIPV

Regarding `COc1ccc2nc(COc3ccc(CC4SC(=O)NC4=O)cc3)[nH]c2c1` (stereo unspecified), the Drug metabolism result (on Cytochrome P450 2C9; in the data set with Plasma; at Cytochrome P450 2C8; with Liver microsome [2]; in data set [3]; in the data set with Hepatocyte [4]) was “metabolite_detected” in each case. Also, the Drug metabolism entry (on Cytochrome P450 2D6; on Cytochrome P450 1A2; at Cytochrome P450 2C19; in data set [5]; with Liver microsome [6]; in the data set on Hepatocyte [7]) was “metabolite_detected” each time. Further, the Drug metabolism result (on Cytochrome P450 3A4; in data set [8]; at Cytochrome P450 3A5) was “metabolite_detected” each time. The compound also had a Retention_time in data set [1] of 20.9 min.
